ChEMBL document CHEMBL5390273, “Discovery of a Hydroxylamine-Based Brain-Penetrant EGFR Inhibitor for Metastatic Non-Small-Cell Lung Cancer” (J Med Chem, 2023)
Active and inactive are the calls of the source. No cut-off for these calls is given here.

Key:
[1] = Mutagenicity in Salmonella typhimurium TA1535 at 5 to 100 uM incubated for 96 hrs in presence of rat liver S9 fraction by Ames fluctuation assay; type: toxicity, subcellular; conditions: salmonella enterica subsp. enterica serovar typhimurium, s9, 96 h, dose 5-100 µM
Outline: (§1)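 Fluctuation format in 384-well plates at 37 °C for 96 h. Tested at 5, 10, 50 and 100 μM, 48 replicates per concentration, with and without rat liver S9. Revertant wells counted when OD430/OD570 > 1.0, compared with control by one-tailed Fisher's exact test. Parallel bacterial cytotoxicity test (OD650) at 0.6–100 μM, with growth below 60% of control flagged as cytotoxic.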

[2] = Mutagenicity in Salmonella typhimurium TA100 at 5 to 100 uM incubated for 96 hrs by Ames fluctuation assay; type: toxicity; conditions: salmonella enterica subsp. enterica serovar typhimurium, dose 5-100 µM; outline: as §1
[3] = Mutagenicity in Salmonella typhimurium TA1537 at 5 to 100 uM incubated for 96 hrs in presence of rat liver S9 fraction by Ames fluctuation assay; type: toxicity, subcellular; conditions: salmonella enterica subsp. enterica serovar typhimurium, s9, 96 h, dose 5-100 µM; outline: as §1
[4] = Mutagenicity in Salmonella typhimurium TA100 at 5 to 100 uM incubated for 96 hrs in presence of rat liver S9 fraction by Ames fluctuation assay; type: toxicity, subcellular; conditions: salmonella enterica subsp. enterica serovar typhimurium, s9, 96 h, dose 5-100 µM; outline: as §1
[5] = Mutagenicity in Salmonella typhimurium TA98 at 5 to 100 uM incubated for 96 hrs in presence of rat liver S9 fraction by Ames fluctuation assay; type: toxicity, subcellular; conditions: salmonella enterica subsp. enterica serovar typhimurium, s9, 96 h, dose 5-100 µM; outline: as §1
[6] = Mutagenicity in Salmonella typhimurium TA1535 at 5 to 100 uM incubated for 96 hrs by Ames fluctuation assay; type: toxicity; conditions: salmonella enterica subsp. enterica serovar typhimurium, dose 5-100 µM; outline: as §1
[7] = Mutagenicity in Salmonella typhimurium TA1537 at 5 to 100 uM incubated for 96 hrs by Ames fluctuation assay; type: toxicity; conditions: salmonella enterica subsp. enterica serovar typhimurium, dose 5-100 µM; outline: as §1
[8] = Mutagenicity in Salmonella typhimurium TA98 at 5 to 100 uM incubated for 96 hrs by Ames fluctuation assay; type: toxicity; conditions: salmonella enterica subsp. enterica serovar typhimurium, dose 5-100 µM; outline: as §1
[9] = Unbound brain-to-plasma concentration ratio in Han Wistar rat at 10 mg/kg,po and measured after 16 hrs by LC-MS/MS analysis; type: ADME, organism-based; conditions: read-out: K(p,uu,brain)
[10] = Dissociation constant, pKa of compound by pH-metric titration method; type: physicochemical
[11] = Mutagenicity in Salmonella typhimurium TA98 at 5 to 50 uM incubated for 96 hrs in presence of rat liver S9 fraction by Ames fluctuation assay; type: toxicity, subcellular; conditions: salmonella enterica subsp. enterica serovar typhimurium, s9, 96 h, dose 5-50 µM; outline: as §1
[12] = AUC (0 to infinity) in BALB/c mouse at 30 mg/kg, po and measured upto 24 hrs by LC-MS/MS analysis; type: ADME, organism-based; set-up: dose 30 mg/kg, time < 24 hrs, route po; conditions: in vivo
Outline: (§2)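 Female BALB/c nude mice or male Sprague-Dawley rats, 6–8 weeks old, n = 3 per route. IV by tail vein in DMSO:10% captisol in saline 1:99. PO by gavage in 1% methylcellulose. […] Assayed by LC-MS/MS, non-compartmental PK, mean ± SD.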

[13] = Toxicity in intracranial PDX BALB/c mouse model xenografted with human luciferase tagged HCC827 cells assessed as body weight loss at 10 mg/kg,po BID for 21 days; type: organism-based; conditions: in vivo, 504 h, time 21 day
Outline: (§3)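 Female BALB/c nude mice given 3 × 10^5 HCC827-luc cells in 2 μL RPMI1640 into the right forebrain under anesthesia. Randomized on day 20 after inoculation, n = 10 per group. Dosed PO b.i.d. at 12 h intervals for 21 days in 1% methylcellulose, with vehicle control. Biweekly IVIS imaging 10 min after IP D-luciferin, plus biweekly body weight. Day-21 means compared by unpaired two-tailed t-test.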

[14] = Mutagenicity in Salmonella typhimurium TA100 at 5 to 50 uM incubated for 96 hrs by Ames fluctuation assay; type: toxicity; conditions: salmonella enterica subsp. enterica serovar typhimurium, dose 5-50 µM; outline: as §1
[15] = AUC (0 to infinity) in BALB/c mouse at 3 mg/kg, iv and measured upto 24 hrs by LC-MS/MS analysis; type: ADME, organism-based; set-up: dose 3 mg/kg, time < 24 hrs, route iv; conditions: in vivo; outline: as §2
[16] = Mutagenicity in Salmonella typhimurium TA98 at 5 to 50 uM incubated for 96 hrs by Ames fluctuation assay; type: toxicity; conditions: salmonella enterica subsp. enterica serovar typhimurium, dose 5-50 µM; outline: as §1
[17] = Mutagenicity in Salmonella typhimurium TA1537 at 5 to 50 uM incubated for 96 hrs in presence of rat liver S9 fraction by Ames fluctuation assay; type: toxicity, subcellular; conditions: salmonella enterica subsp. enterica serovar typhimurium, s9, 96 h, dose 5-50 µM; outline: as §1
[18] = Genotoxicity in Chinese hamster CHO-K1 cells at 8 to 1000 uM incubated for 4 hrs in presence of rat liver S9 fraction by micronucleus test; type: toxicity, subcellular, Cricetulus griseus; conditions: s9, 4 h, dose 8-1000 µM
Outline: (§4)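 CHO-K1 cells, 96-well format, exposed to 8–1000 μM for either 4 h at 37 °C with rat liver S9 or 24 h at 37 °C without S9. Micronuclei detected by high-content fluorescence imaging. Positive controls were cyclophosphamide 7.2 μM and mitomycin C 0.3 μM. One-tailed two-sample equal-variance t-test.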

[19] = Genotoxicity in Chinese hamster CHO-K1 cells at 8 to 1000 uM incubated for 24 hrs by micronucleus test; type: toxicity, cell-based, Cricetulus griseus; conditions: cho-k1, 24 h, dose 8-1000 µM; outline: as §4
[20] = Mutagenicity in Salmonella typhimurium TA1535 at 5 to 50 uM incubated for 96 hrs by Ames fluctuation assay; type: toxicity; conditions: salmonella enterica subsp. enterica serovar typhimurium, dose 5-50 µM; outline: as §1
[21] = Metabolic stability in human hepatocytes assessed as metabolite formation at 10 uM incubated for 4 hrs by UHPLC-MS/MS analysis; type: ADME, cell-based, Hepatocyte
Outline: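 Human hepatocytes at 1.0 × 10^6 cells/mL incubated with compound at 10 μM for 0, 120 and 240 min at 37 °C. Quenched with 2 volumes of acetonitrile, centrifuged at 16,000g for 15 min, and supernatant analyzed by UHPLC-MS/MS.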

[22] = Mutagenicity in Salmonella typhimurium TA1537 at 5 to 50 uM incubated for 96 hrs by Ames fluctuation assay; type: toxicity; conditions: salmonella enterica subsp. enterica serovar typhimurium, dose 5-50 µM; outline: as §1
HCC827 = test: Antitumor activity against human luciferase tagged HCC827 cells xenografted in intracranial PDX BALB/c mouse model assessed as tumor regression at 10 mg/kg,po BID for 21 days by Bioluminescence imaging analysis; type: functional, organism-based; conditions: time 21.0 day; outline: as §3
[23] = Mutagenicity in Salmonella typhimurium TA100 at 5 to 50 uM incubated for 96 hrs in presence of rat liver S9 fraction by Ames fluctuation assay; type: toxicity, subcellular; conditions: salmonella enterica subsp. enterica serovar typhimurium, s9, 96 h, dose 5-50 µM; outline: as §1
[24] = Toxicity in intracranial PDX BALB/c mouse model xenografted with human luciferase tagged HCC827 cells assessed as adverse clinical effects at 10 mg/kg,po BID for 21 days; type: organism-based; conditions: in vivo, 504 h, time 21 day; outline: as §3
[25] = Mutagenicity in Salmonella typhimurium TA1535 at 5 to 50 uM incubated for 96 hrs in presence of rat liver S9 fraction by Ames fluctuation assay; type: toxicity, subcellular; conditions: salmonella enterica subsp. enterica serovar typhimurium, s9, 96 h, dose 5-50 µM; outline: as §1
[26] = AUC (0 to infinity) in Sprague-Dawley rat at 2 mg/kg, iv and measured upto 24 hrs by LC-MS/MS analysis; type: ADME, organism-based; set-up: dose 2 mg/kg, time < 24 hrs, route iv; conditions: in vivo; outline: as §2
[27] = Toxicity in Sprague-Dawley rat assessed as at 5 mg/kg, po; conditions: in vivo
[28] = Toxicity in Sprague-Dawley rat assessed as at 1 mg/kg, iv; conditions: in vivo

In the case of `COc1cc2ncnc(Nc3ccc(F)c(Cl)c3)c2cc1OCCON1CCOCC1`, the Activity [1] is reported as “Non-Toxic”, the Activity [2] is reported as “Non-Toxic” and the Activity [3] is reported as “Non-Toxic”. The Activity [4] was “Non-Toxic”, the Activity [5] was “Non-Toxic” and the Activity [6] was “Non-Toxic”. For the same compound, the Activity [7] was “Non-Toxic” and the Activity [8] was “Non-Toxic”.
In the case of `COc1cc2ncnc(Nc3ccc(F)c(Cl)c3)c2cc1OCCCN1CCOCC1` [GEFITINIB], the Activity [1] is reported as “Non-Toxic”, the Activity [2] is reported as “Non-Toxic” and the Activity [3] is reported as “Non-Toxic”. The Activity [4] was “Non-Toxic”, the Kp uu at 16 h [9] was 0.009 and the Activity [5] was “Non-Toxic”. The Activity [6] was “Non-Toxic”, the Activity [7] was “Non-Toxic” and the Activity [8] was “Non-Toxic”.
`NO` [HYDROXYAMINE] showed a pKa [10] of 5.9.
For `COc1cc2ncnc(Nc3cccc(Cl)c3F)c2cc1OCCON1CCN(C)CC1`, the Activity [11] was “Non-Toxic”, the AUC(0-inf) [12] was 5.29 µM·h and the Activity [13] was “Non-Toxic”. For the same compound, the Activity [14] was “Non-Toxic”, the AUC [15] was 0.866 µM·h and the Activity [16] was “Non-Toxic”. For the same compound, the Activity [17] was “Non-Toxic”, the Activity [18] was “Non-Toxic” and the Activity [19] was “Non-Toxic”. The Activity [20] was “Non-Toxic”, the Drug metabolism [21] was < 5% and the Activity [22] was “Non-Toxic”. For the same compound, the Activity (HCC827) was “Active”, the Activity [23] was “Non-Toxic” and the Activity [24] was “Non-Toxic”. The Activity [25] was “Non-Toxic” and the AUC(0-inf) [26] was 0.61 µM·h.
For `COc1cc2ncnc(Nc3cccc(Cl)c3F)c2cc1OCCON1CCOCC1`, the Activity [27] was “Non-Toxic”, the Activity [1] was “Non-Toxic” and the Activity [2] was “Non-Toxic”. The Activity [28] was “Non-Toxic”, the Activity [3] was “Non-Toxic” and the Activity [4] was “Non-Toxic”. The Activity [5] was “Non-Toxic”, the Activity [6] was “Non-Toxic” and the Activity [7] was “Non-Toxic”. For the same compound, the Activity [8] was “Non-Toxic”.
